Our source for the Emax, EC50 and IC50 values is ChEMBL document CHEMBL1128668, “Synthesis of N,N'-substituted piperazine and homopiperazine derivatives with polyamine-like actions at N-methyl-D-aspartate receptors” (J Med Chem, 1995).

Assay [1] addresses T1, Glutamate NMDA receptor (Rattus norvegicus) (UniProt P35439+Q00959+Q00960+Q00961+Q62645+Q8VHN2+Q9R1M7). Kind of assay: Efficacy in enhancing binding of [3H]- MK-801 to NMDA receptors compared to spermine. Format: protein-complex assay. Put shortly: (§1)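 Forebrains from adult male Sprague-Dawley rats (175–300 g) homogenized in 5 mM HEPES/4.5 mM Tris (pH 7.7). Membranes were washed extensively, including EDTA cycles, to remove endogenous glutamate, glycine and polyamines. About 100 μg protein was incubated with [3H]MK-801 (final 4–5 nM) and compound (1–1000 μM) for 2 h at room temperature under non-equilibrium conditions, then filtered over PEI-soaked GF/B. Nonspecific binding was taken with 100 μM phencyclidine. Efficacy is given as percent of the spermine-induced increase, ≥3 experiments.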

Assay [2] concerns the target Glutamate NMDA receptor. Kind of assay: Ability to enhance [3H]MK-801 binding to NMDA receptors in rat forebrain membranes was calculated with respect to spermine. Format: cell membranes, Membrane. A digest of the protocol: as §1
Assay [3] has as its target Glutamate NMDA receptor. Kind of assay: Inhibition of [3H]MK-801 binding to NMDA receptor by Conantokin-G (with a concentration range of 0.024-12.5 uM) stimulated by the compound at a concentration of 100 uM. In kind it is protein-complex assay.
The target in assay [4] is Glutamate NMDA receptor.
Assay [5] addresses T1, Glutamate NMDA receptor (Rattus norvegicus). Kind of assay: Efficacy of compound in enhancing binding of [3H]MK-801 to NMDA receptors compared to spermine. Format: protein-complex assay. Put shortly:
as §1

Assay [6] concerns the target Glutamate NMDA receptor. Kind of assay: Inhibition of [3H]MK-801 binding to NMDA receptor by Conantokin-G (at a concentration range of 0.024-12.5 uM) stimulated by the compound at a concentration of 100 uM. In kind it is protein-complex assay.

Each structure is given as a SMILES string.

`NCCCCN1CCN(CCCCN)CC1`: the Emax in assay [1] was found to be 71%. Further, the EC50 at Glutamate NMDA receptor [2] was 55.9 µM.

`CN(C)CCN1CCN(CCN(C)C)CC1`: the Emax in assay [1] came out at 51%. Moreover, at Glutamate NMDA receptor [2], the EC50 was 112 µM.

For `CN(C)CCCCN1CCN(CCCCN(C)C)CC1`, in assay [1], the Emax was 84%. In addition, the EC50 on Glutamate NMDA receptor [2] was 77.5 µM.

As to `CNCCCCN1CCN(CCCCNC)CC1`, the Emax in assay [1] is 68%. Moreover, the IC50 at Glutamate NMDA receptor [3] was 196 µM. In addition, the EC50 on Glutamate NMDA receptor [2] is 21.4 µM.

Take `CNCCN1CCN(CCNC)CC1`: the Emax in assay [1] worked out at 50%. For the same molecule, the EC50 at Glutamate NMDA receptor [2] is 64.5 µM.

For `CNCCCN1CCN(CCCNC)CC1`, in assay [1], the Emax is 81%. Also, at Glutamate NMDA receptor [2], the EC50 was 35.3 µM.

Turning to `NCC(=O)N1CCN(C(=O)CN)CC1`, the Emax in assay [1] came out at 90%. In addition, on Glutamate NMDA receptor [2], the EC50 was 96.5 µM.

Regarding `NCCCC(=O)N1CCN(C(=O)CCCN)CC1`, in assay [1], the Emax was 45%. Also, the EC50 at Glutamate NMDA receptor [2] was 239 µM.

In the case of `NCCCN1CCN(CCCN)CC1`, in assay [1], the Emax was determined as 80%. Moreover, the EC50 at Glutamate NMDA receptor [2] was 50.1 µM.

For the molecule `NCCCNCCCCNCCCN` [SPERMINE], the IC50 against Glutamate NMDA receptor [4] is 232 µM. In addition, the Emax in assay [5] was 100%. The EC50 at Glutamate NMDA receptor [2] is 5.2 µM.

For the molecule `C1CCN(CCCN2CCN(CCCN3CCCC3)CC2)C1`, the Emax in assay [1] turned out to be 64%. The EC50 on Glutamate NMDA receptor [2] is 45.9 µM.

Take `NCCCN1CCCN(CCCN)CC1`: in assay [1], the Emax was found to be 76%. In addition, on Glutamate NMDA receptor [2], the 50% effective concentration (EC50) was 24.4 µM.

Take `NCC(=O)N1CCCN(C(=O)CN)CC1`: in assay [5], the Emax stood at 60%. This molecule had an IC50 at Glutamate NMDA receptor [6] of 307 µM. Moreover, on Glutamate NMDA receptor [2], the EC50 was 18 µM.

As for `NCCCCN1CCCN(CCCCN)CC1`, in assay [1], the Emax worked out at 76%. Also, the EC50 on Glutamate NMDA receptor [2] is 37.5 µM.

Consider `CN(C)CCCN1CCN(CCCN(C)C)CC1`, for which the Emax in assay [1] worked out at 66%. Moreover, the EC50 on Glutamate NMDA receptor [2] was 36.8 µM.

Turning to `NCCN1CCCN(CCN)CC1`, the Emax in assay [1] amounted to 43%. The EC50 on Glutamate NMDA receptor [2] was 50.7 µM.
